Read-outs that look alike come from different tables or passages of the source.
Tests used:
[1] = target: T1, recombinant Top1 (Homo sapiens, UniProt P11387); design: key to the marks not given beside the values; conditions: score relative to 1 μM camptothecin (1); cited from earlier work
T1 sequence (P11387 1-765): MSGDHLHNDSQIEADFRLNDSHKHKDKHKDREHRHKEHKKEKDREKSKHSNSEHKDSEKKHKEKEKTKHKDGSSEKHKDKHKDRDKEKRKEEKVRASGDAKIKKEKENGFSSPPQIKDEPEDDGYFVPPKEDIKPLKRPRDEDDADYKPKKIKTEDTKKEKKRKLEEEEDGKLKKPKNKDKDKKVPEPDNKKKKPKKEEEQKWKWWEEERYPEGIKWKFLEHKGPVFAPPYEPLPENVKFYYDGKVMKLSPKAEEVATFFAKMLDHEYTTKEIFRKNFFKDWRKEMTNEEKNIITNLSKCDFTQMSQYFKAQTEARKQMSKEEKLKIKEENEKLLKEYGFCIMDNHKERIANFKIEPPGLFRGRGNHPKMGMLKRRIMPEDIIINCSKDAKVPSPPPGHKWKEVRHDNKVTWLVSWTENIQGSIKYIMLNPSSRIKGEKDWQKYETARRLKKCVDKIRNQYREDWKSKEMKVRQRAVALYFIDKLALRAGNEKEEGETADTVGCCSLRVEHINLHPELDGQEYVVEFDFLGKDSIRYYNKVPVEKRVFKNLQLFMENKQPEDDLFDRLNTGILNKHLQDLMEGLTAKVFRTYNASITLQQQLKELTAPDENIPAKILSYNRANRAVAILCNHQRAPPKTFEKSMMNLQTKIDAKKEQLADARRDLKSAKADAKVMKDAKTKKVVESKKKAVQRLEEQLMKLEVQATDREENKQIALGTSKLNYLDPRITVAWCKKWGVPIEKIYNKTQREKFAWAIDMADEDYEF

[2] = system: Lung HOP-62; conditions: read-out: Cytotoxicity (GI50, μM) Lung HOP-62; NCI-60; cited from earlier work
[3] = system: Prostate DU-145; conditions: read-out: Cytotoxicity (GI50, μM) Prostate DU-145; NCI-60; cited from earlier work
[4] = system: CNS SF-539; conditions: read-out: Cytotoxicity (GI50, μM) CNS SF-539; NCI-60; cited from earlier work
[5] = system: Melanoma UACC-62; conditions: read-out: Cytotoxicity (GI50, μM) Melanoma UACC-62; NCI-60; cited from earlier work
[6] = system: Renal SN12C; conditions: read-out: Cytotoxicity (GI50, μM) Renal SN12C; NCI-60; cited from earlier work
[7] = system: Colon HCT-116; conditions: read-out: Cytotoxicity (GI50, μM) Colon HCT-116; NCI-60; cited from earlier work
[8] = system: Ovarian OVCAR-3; conditions: read-out: Cytotoxicity (GI50, μM) Ovarian OVCAR-3; NCI-60; cited from earlier work
[9] = cited from earlier work
[10] = target: T1, recombinant Top1; test: Top1-mediated DNA cleavage assay; type: biochemical; conditions: for Top1 Cleavage: score relative to 1 μM camptothecin (1), tested at 0.1, 1, 10, 100 μM
[11] = system: all 60 cell lines (NCI-60 human tumor cell line screen); test: NCI-60 GI50 mean graph midpoint; type: cell-based; conditions: read-out: Cytotoxicity (GI50, μM) MGM
In short: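 Compounds were first screened at a single 10 μM dose across NCI-60 lines. Those with low enough averaged growth percent advanced to a five-concentration assay (10⁻⁸–10⁻⁴ M). […] Values beyond the range were recorded as the minimum or maximum tested concentration. MGM is the average GI50 over all 60 lines.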

## COc1cc2c3c(n(CCCN4CCOCC4)c(=O)c2cc1OC)-c1cc2c(cc1C3=O)OCO2 [Compound 4, indotecan]
[1]
  Top1 Cleavage: ++++
[2]
  GI50: 1.78 µM
[3]
  GI50: 0.155 µM
[4]
  GI50: 0.04 µM
[5]
  GI50: 0.03 µM
[6]
  GI50: 0.813 µM
[7]
  GI50: 1.15 µM
[8]
  GI50: 74.1 µM

## COc1cc2c3c(n(CCCn4ccnc4)c(=O)c2cc1OC)-c1cc2c(cc1C3=O)OCO2 [Compound 5, indimitecan]
[1]
  Top1 Cleavage: ++++
[9]
  Metabolism in the presence of human liver microsomes: oxidative demethylation of the 2-methoxy group
[2]
  GI50: < 0.01 µM
[3]
  GI50: < 0.01 µM
[4]
  GI50: 0.037 µM
[5]
  GI50: < 0.01 µM
[6]
  GI50: < 0.01 µM
[7]
  GI50: < 0.01 µM
[8]
  GI50: 0.085 µM

## COc1cc2c3c(n(CCCNCCO)c(=O)c2cc1OC)-c1cc2c(cc1C3=O)OCO2 [Compound 6, MJ-III-65]
[1]
  Top1 Cleavage: ++++
[3]
  GI50: 0.02 µM
[5]
  GI50: 0.03 µM

## O=C1c2cc3c(cc2-c2c1c1ccc(F)cc1c(=O)n2C[C@H](O)CO)OCO3 [Compound 21, (S)-3-Fluoro-6-(2,3-dihydroxypropyl)-8,9-methylenedioxy-5H-indeno[1,2-c]isoquinoline-5,11(6H)-dione]
[10]
  Top1 Cleavage: ++++

## O=C1c2cc3c(cc2-c2c1c1ccc(Cl)cc1c(=O)n2C[C@H](O)CO)OCO3 [Compound 22, (S)-3-Chloro-6-(2,3-dihydroxypropyl)-8,9-methylenedioxy-5H-indeno[1,2-c]isoquinoline-5,11(6H)-dione]
[10]
  Top1 Cleavage: ++ (++, between 50 and 75% activity)

## O=C1c2cc3c(cc2-c2c1c1ccc(F)cc1c(=O)n2C[C@H](O)[C@@H](O)[C@H](O)CO)OCO3 [Compound 23, (2′S,3′R,4′R)-3-Fluoro-5,6-dihydro-6-(2′,3′,4′,5′-tetrahydroxypentyl)-8,9-methylenedioxy-5,11-dioxo-11H-indeno[1,2-c]isoquinoline]
[10]
  Top1 Cleavage: ++ (++, between 50 and 75% activity)

## O=C1c2cc3c(cc2-c2c1c1ccc(Cl)cc1c(=O)n2C[C@H](O)[C@H](O)[C@H](O)CO)OCO3 [Compound 24, (2′S,3′S,4′R)-3-Chloro-5,6-dihydro-6-(2′,3′,4′,5′-tetrahydroxypentyl)-8,9-methylenedioxy-5,11-dioxo-11H-indeno[1,2-c]isoquinoline]
[10]
  Top1 Cleavage: + (+, between 20 and 50% activity)

## O=C1c2cc3c(cc2-c2c1c1ccc(F)cc1c(=O)n2CCCn1ccnc1)OCO3 [Compound 25, 3-Fluoro-6-(3-(1H-imidazol-1-yl)propyl)-8,9-methylenedioxy-5,11-dioxo-11H-indeno[1,2-c]isoquinoline]
[10]; high drug concentration (100 μM), band density at several cleavage sites decreases
  Top1 suppression activity: suppress Top1-mediated DNA cleavage
[10]
  Top1 Cleavage: +++ (+++, between 75 and 95% activity)
[11]
  GI50: ≤ 0.011 µM

## O=C1c2cc3c(cc2-c2c1c1ccc(Cl)cc1c(=O)n2CCCn1ccnc1)OCO3 [Compound 26, 3-Chloro-6-(3-(1H-imidazol-1-yl)propyl)-8,9-methylenedioxy-5,11-dioxo-11H-indeno[1,2-c]isoquinoline]
[10]
  Top1 Cleavage: ++ (++, between 50 and 75% activity)

## O=C(O)C(F)(F)F.O=C1c2cc3c(cc2-c2c1c1ccc(F)cc1c(=O)n2CCCN1CCOCC1)OCO3 [Compound 27, 3-Fluoro-5,6-dihydro-6-(3-morpholinopropyl)-8,9-methylenedioxy-5,11-dioxo-11H-indeno[1,2-c]isoquinoline Trifluoroacetate]
[10]
  Top1 Cleavage: + (+, between 20 and 50% activity)

## O=C(O)C(F)(F)F.O=C1c2cc3c(cc2-c2c1c1ccc(Cl)cc1c(=O)n2CCCN1CCOCC1)OCO3 [Compound 28, 3-Chloro-5,6-dihydro-6-(3-morpholinopropyl)-8,9-methylenedioxy-5,11-dioxo-11H-indeno[1,2-c]isoquinoline Trifluoroacetate]
[10]
  Top1 Cleavage: + (+, between 20 and 50% activity)

## O=C1c2cc3c(cc2-c2c1c1cc(F)c(F)cc1c(=O)n2C[C@H](O)CO)OCO3 [Compound 37, (S)-2,3-Difluoro-6-(2,3-dihydroxypropyl)-8,9-methylenedioxy-5,11-dioxo-11H-indeno[1,2-c]isoquinoline]
[10]
  Top1 Cleavage: ++ (++, between 50 and 75% activity)

## O=C1c2cc3c(cc2-c2c1c1cc(F)c(F)cc1c(=O)n2CCCn1ccnc1)OCO3 [Compound 38, 2,3-Difluoro-6-(3-(1H-imidazol-1-yl)propyl)-8,9-methylenedioxy-5,11-dioxo-11H-indeno[1,2-c]isoquinoline]
[10]
  Top1 Cleavage: + (+, between 20 and 50% activity)
[11]
  GI50: 0.03 µM

## O=C1c2cc3c(cc2-c2c1c1cc(Cl)c(Cl)cc1c(=O)n2C[C@H](O)CO)OCO3 [Compound 45, (S)-2,3-Dichloro-6-(2,3-dihydroxypropyl)-8,9-methylenedioxy-5,11-dioxo-11H-indeno[1,2-c]isoquinoline]
[10]
  Top1 Cleavage: ++ (++, between 50 and 75% activity)

## O=C1c2cc3c(cc2-c2c1c1cc(Cl)c(Cl)cc1c(=O)n2CCCn1ccnc1)OCO3 [Compound 46, 2,3-Dichloro-6-(3-(1H-imidazol-1-yl)propyl)-8,9-methylenedioxy-5,11-dioxo-11H-indeno[1,2-c]isoquinoline]
[10]
  Top1 Cleavage: + (+, between 20 and 50% activity)

Reference: paper PMC4789169 (Bioorganic & medicinal chemistry, 2016)
